Data on 18 molecules can be found in PubChem BioAssay.

A number with no mark means an inactive call. Inconclusive results are not listed. Calls of active or inactive are those of the source.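 How the source made its calls, unless noted: active means viability at or below 27.92% in each of two runs, the all-compound median minus 4 SD; inconclusive means no clear call, values can overlap the other calls; inactive means the rest.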

By viability is commonly meant a read-out of living cells in per cent, often relative to untreated cells. What is called inhibition is the drop in the measured response relative to a control, in per cent.

Assay [1] in a line: OD615 S. cerevisiae growth inhibition, permissive medium, pilot counter-assay, permissive growth control for S. cerevisiae lifespan shortening project (AID 705;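 active means growth inhibition above 25% in both replicates, a cutoff set 3 SD above the mean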). As to conditions: OD615, 24 h, at 10 µM, active compounds read high. In short, it runs like this: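 System: Engineered DeaD yeast | Buffer or medium: SC raffinose/galactose permissive medium | Incubation: Cells pre-grown 4 h, then 24 h compound exposure, 30 °C humidified | Measured by: Absorbance (optical density) at 615 nm | Read-out: Reduction in yeast growth (OD615)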

Assay [2] in a line: Restrictive medium S. cerevisiae growth inhibition, OD615, pilot screen of yeast lifespan reduction project, restrictive growth control (AID 706;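 active means growth inhibition above a set limit, 3 SD over mean compound inhibition, in both replicates, cut at about 43% in these data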;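 further: modified DeaD lifespan yeast strain shifted to restrictive glucose medium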). Particulars: OD615, 48 h, at 10 µM, active compounds read high. In outline:
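Material: modified S. cerevisiae; Medium: glucose-based CSMM-D restrictive medium; Compound dosing: one concentration, 10 µM final, 0.25% DMSO; Incubation: 48 h compound exposure at 30 °C; Measured by: OD615.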

A short description of assay [3]: viability gain of MRP-1-high H69AR cells under doxorubicin, pilot screen, MRP-1 activator project, CellTiter-Glo, duplicate (AID 807;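 active means viability increase at or above a cutoff of the median across tested compounds plus 3 SD, cut at about 8.5% in these data, passing the limit was not always enough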;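 further: compound pretreatment 18-22 h then 72 h combined with doxorubicin; 0% = doxorubicin alone and 100% = vehicle without doxorubicin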). Particulars: H69AR viability with doxorubicin, CellTiter-Glo luminescence; at 10 µM; active compounds read high.
A short description of assay [4]: growth suppression of beta-catenin knockout HCT116, pilot screen, human colon tumor cells (AID 823;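 active means cell viability at or below a set limit in both duplicate runs, the limit being the all-compound median minus 4 SD, cut at about 23% in these data, passing the limit was not always enough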;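 further: 0% = wells killed by 20 µM Hyamine and 100% = untreated DMSO cell wells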). Particulars: CellTiter-Glo, 60 h, at 10 µM, active compounds read low. For orientation: ATP-based viability assays read luminescence as a measure of living cells.
Assay [5] can be described thus: growth suppression of PTEN-deleted HCT116, pilot screen, cell-based, HCT116 clonal line, CellTiter-Glo (AID 824).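 Further: 0% = 20 µM Hyamine control and 100% = vehicle cell control.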 Particulars: 60 h, at 10 µM, active compounds read low.
Assay [6] can be described thus: inhibitors of the yeast RAM network, pilot screen, dse1pr::URA3 reporter, 5-FOA selection (AID 869;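 active means inhibition over a set limit, the all-compound mean plus 3 SD, in both replicate runs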;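 further: 0% = DMSO wells with no growth and 100% = 10 µM 1-NA-PP1 with full growth; RAM network block rescues cells from 5-FOA so hits raise OD615 growth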). As to conditions: S. cerevisiae dse1pr::URA3 5-FOA growth, OD615, 2 d; at 10 µM; active compounds read high; strain carries analog-sensitive mutant Cbk1 kinase.
Assay [7] is described as follows: RAM signaling pathway blockade in yeast – S. cerevisiae, Pdr1DBD-CYC8 efflux-inhibited sensitized strain, primary screen (AID 1298;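 active means RAM network inhibition above 8.4% in each of two replicates, 3 SD over the compound average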;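 further: 0% = DMSO untreated cells without growth and 100% = 10 µM 1-NA-PP1 full growth; higher means more yeast growth rescued from 5-FOA killing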). As to conditions: S. cerevisiae cbk1-as DSE1-URA3 strain, 5-FOA growth OD615, 2 d; at 50 µM; active compounds read high.

For `CC(C)Sc1oc(-c2ccco2)nc1S(=O)(=O)c1ccc(F)cc1`, the growth inhibition in assay [1] was -5.61%; in assay [2], -0.07%. For the same molecule, the viability increase in assay [3] is -2.29%. Also, the figures for the viability in assay [4] and in assay [5] were 94% and 89.8%, respectively. Also, the inhibition in assay [6] was 1.54%. In addition, the RAM network inhibition in assay [7] is 6.36%.
Regarding `CC1CCN(CC(O)COc2ccc(F)cc2)CC1` (stereo unspecified), the growth inhibition in assay [1] is -19.2%; in assay [2], -16.5%. The viability increase in assay [3] was -0.7%. Also, the viability is 96.4% in assay [4] and 99.5% in assay [5]. For the same molecule, in assay [6], the inhibition was 0.515%. In addition, the RAM network inhibition in assay [7] is 2.56%.
For the molecule `O=C(O)CCc1ccc(-c2cccs2)n1-c1ccc(C(=O)O)cc1`, the growth inhibition in assay [1] is -3.21%; in assay [2], 3.42%. The viability increase in assay [3] is -0.51%. For the same molecule, the viability in assay [4] is 98.7%; in assay [5], 93.5%. The inhibition in assay [6] was 2.39%. In addition, the RAM network inhibition in assay [7] is -0.68%.
Turning to `CCOC(=O)N1CCC(NC(=O)C2CCCN(Cc3nc(-c4cccc(Cl)c4)oc3C)C2)CC1` (stereo unspecified), the values for the growth inhibition in assay [1] and in assay [2] were -13.4% and -23.4%, respectively. Besides, the viability increase in assay [3] is -5.39%. Moreover, the viability was 40.4% in assay [4] and 49.5% in assay [5]. Moreover, the inhibition in assay [6] is 0.715%. In addition, the RAM network inhibition in assay [7] is 3.95%.
As for `COc1ccc(-c2nc(C(N)=O)c3[nH]c(=O)n(-c4cccc(C)c4)c3n2)c(OC)c1`, the growth inhibition is -10.8% in assay [1] and -14.3% in assay [2]. In assay [3], the viability increase is -5.41%. The values for the viability in assay [4] and in assay [5] were 81.6% and 74.3%, respectively. Further, the inhibition in assay [6] is 3.42%. Besides, the RAM network inhibition in assay [7] is 5.6%.
`OCCN1CCN(Cc2cccc(Oc3ccc(Cl)cc3)c2)CC1`: the growth inhibition in assay [1] is -4.24%; in assay [2] it was -1.81%. The viability increase in assay [3] is -3.74%. In addition, the viability in assay [4] was 63.2%; in assay [5], 73.1%. In assay [6], the inhibition was 2.6%. Also, the RAM network inhibition in assay [7] is -0.21%.
On to `CC1(C(=O)NC2CCCCC2)CCC(=O)N1Cc1cccnc1` (stereo unspecified), for which the figures for the growth inhibition in assay [1] and in assay [2] were -8.59% and -7.4%, respectively. Further, the viability increase in assay [3] is -0.54%. Besides, the viability in assay [4] is 102%; in assay [5], 104%. Moreover, the inhibition in assay [6] is 0.95%. In addition, the RAM network inhibition in assay [7] was 0.89%.
`Cc1ccccc1OCC(O)Cn1c(NCCN(C)C)nc2c1c(=O)n(C)c(=O)n2C` (stereo unspecified): the growth inhibition is -13.3% in assay [1] and 2.24% in assay [2]. Further, the viability increase in assay [3] is -1.92%. Also, the viability in assay [4] was 93.5%; in assay [5], 99.4%. The inhibition in assay [6] is 2.01%. Moreover, the RAM network inhibition in assay [7] was 1.15%.
As for `COc1ccc(NC2=C(C)C(=O)CC2)cc1`, the values for the growth inhibition in assay [1] and in assay [2] were 7.55% and -3.12%, respectively. The viability increase in assay [3] is -4.82%. Further, the values for the viability in assay [4] and in assay [5] were 65.9% and 69.5%, respectively. The inhibition in assay [6] is 0.505%. Moreover, the RAM network inhibition in assay [7] was 1.49%.
Take `O=C(CCS(=O)(=O)c1ccccc1)Nc1nc(-c2ccccn2)cs1`: the growth inhibition in assay [1] was -9.64%; in assay [2], -13.3%. Moreover, the viability increase in assay [3] was -8.92%. Moreover, the results for the viability in assay [4] and in assay [5] were 8.11% (active) and 6.03% (active), respectively. In addition, the inhibition in assay [6] was 1.85%. Moreover, the RAM network inhibition in assay [7] is 3.99%.
`Cc1nccc2[nH]c(=O)c(C(=O)NC3CCN(Cc4ccccc4)CC3)cc12`: the values for the growth inhibition in assay [1] and in assay [2] were -0.105% and -8.34%, respectively. Moreover, the viability increase in assay [3] is -3.81%. Besides, the viability was 104% in assay [4] and 93.9% in assay [5]. Further, the inhibition in assay [6] was 1.82%. In addition, in assay [7], the RAM network inhibition was 7.9%.
Turning to `CC(=O)Nc1ccc(NC(=O)C2CC(=O)N(c3cccc(C)c3C)C2)cc1` (stereo unspecified), the growth inhibition was -21.2% in assay [1] and -8.03% in assay [2]. Further, the viability increase in assay [3] was -1.32%. For the same molecule, the viability in assay [4] was 93.8%; in assay [5], 91.2%. Further, in assay [6], the inhibition is 0.435%. The RAM network inhibition in assay [7] is 2.95%.
For `O=C(c1cccc(S(=O)(=O)N2CCCC2)c1)c1cccc(S(=O)(=O)N2CCCC2)c1`, the growth inhibition is -6.99% in assay [1] and -7.98% in assay [2]. For the same molecule, the viability increase in assay [3] is -1.22%. Besides, the viability in assay [4] was 60.7%; in assay [5] it was 56.5%. The inhibition in assay [6] was 1.09%. In assay [7], the RAM network inhibition is 5.82%.
As for `CCOC(=O)N1CCN(C(c2ccc(C(C)C)cc2)c2sc3nc(C)nn3c2O)CC1` (stereo unspecified), the growth inhibition was -1.48% in assay [1] and -10.5% in assay [2]. Besides, in assay [3], the viability increase was 2.48%. The viability is 102% in assay [4] and 91% in assay [5]. For the same molecule, in assay [6], the inhibition was 0.2%. Besides, in assay [7], the RAM network inhibition is 0.93%.
Turning to `Cc1ccc(C)c(S(=O)(=O)NC(CC(C)C)C(=O)O)c1` (stereo unspecified), the growth inhibition in assay [1] is -9.28%; in assay [2] it was -29.3%. Further, in assay [3], the viability increase is -1.32%. In addition, the viability in assay [4] is 105%; in assay [5] it was 102%. In addition, the inhibition in assay [6] was 1.69%. In addition, the RAM network inhibition in assay [7] was 2.5%.
With `O=C(c1csc2c1CCCC2)N1CCCCC1`, the figures for the growth inhibition in assay [1] and in assay [2] were 12.4% and 8.33%, respectively. Besides, in assay [3], the viability increase is -1.17%. Also, the viability in assay [4] was 99.2%; in assay [5], 102%. Also, the inhibition in assay [6] was -0.145%. The RAM network inhibition in assay [7] is 1.12%.
For `CCOc1ccc(N(C(C)C(=O)Nc2ccc(OC)cc2)S(C)(=O)=O)cc1` (stereo unspecified), the growth inhibition in assay [1] is -10.2%; in assay [2] it was -1.65%. Besides, the viability increase in assay [3] is 0.78%. Also, the viability was 103% in assay [4] and 90.2% in assay [5]. Further, the inhibition in assay [6] is 1%. Besides, the RAM network inhibition in assay [7] was 3.17%.
For `CSc1ccc(C2C(C#N)=C(N)N(c3ccccc3)C3=C2C(=O)CCC3)cc1` (stereo unspecified), the growth inhibition in assay [1] was -11.5%; in assay [2] it was -19.7%. In assay [3], the viability increase is -7.43%. Moreover, the results for the viability in assay [4] and in assay [5] were 69.5% and 74.6%, respectively. The inhibition in assay [6] is 1.18%. The RAM network inhibition in assay [7] was 2.23%.
